Read-outs that look alike come from different tables or passages of the source.

Data set [1] is described as follows: MANT-ATP binding by stopped flow fluorescence spectroscopy. To be noted: for Kd: read-out: MANT-ATP binding Kd (calc., koff/kon).
Data set [2] has as its system IFN-β/FireflyLuc reporter in HEK 293T cells. Briefly: IFN-β induction dual luciferase assay. The data set is classed as cell-based. Particulars: for Maximum IFN-β Production, 5΄OH10L: HEK 293T cells challenged with 5΄OH10L; for Maximum IFN-β Production, 5΄ppp10L: HEK 293T cells challenged with 5΄ppp10L; for Maximum IFN-β Production, PIC: HEK 293T cells challenged with poly(I:C); for Maximum IFN-β Production, Mock: HEK 293T cells, mock challenge (no exogenous RNA).

The next data set relates to 5΄ppp10L RNA hairpin. Briefly: NADH coupled ATPase activity assay. The class given is biochemical. To be noted: for K M,RNA / k cat: steady state ATPase activity; for K M,RNA: 5΄ppp10L. The gist of the method:
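Coupled NADH assay: 10 nM RIG-I in 25 mM MOPS pH 7.4, 150 mM NaCl, 5 mM DTT with 1 mM NADH, 100 U/ml lactate dehydrogenase, 500 U/ml pyruvate kinase and 2.5 mM PEP. The hairpin was added as a 12-point series (~0.5–500 nM, diluted in MES pH 6.0/EDTA) and incubated ≥2 h at RT. Reactions were started with 5 mM ATP/5 mM MgCl2, and NADH absorbance loss was followed for 10 min. Mean velocities were plotted against RNA concentration.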

The subject of data set [3] is 5΄ppp10L hairpin RNA. Particulars: presence of either ATPγS or ADP; ref [22]; cited from earlier work.
Data set [4] has as its target FAM-labeled 10 base pair RNA hairpin (OH10L). In words: Equilibrium fluorescent RNA binding assay. Particulars: read-out: Equilibrium RNA binding Kd, OH10L. Summed up:
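Recombinant hRIG-I was expressed from pET-SUMO in E. coli Rosetta II (DE3) and purified by nickel, heparin and Superdex 200 chromatography. 6-FAM was attached via the amino-modified UUCG tetraloop, with 2 nM hairpin final. Buffer: 25 mM MOPS pH 7.4, 150 mM NaCl, 5 mM DTT, 0.01% Triton X-100. Protein was titrated over 12 points (1.5–1500 nM) and equilibrated 2 h at RT. Polarization was read at ex 485/em 528 (G = 0.87), 2 wells × 3 reads, and fit one-site total binding. Three experiments gave mean and SD.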

Data set [5] relates to 5΄ppp10L hairpin RNA. Briefly: RNA dissociation rate constant measurements. The data set is classed as binding. The gist of the method: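 RIG-I was pre-incubated equimolar with Cy3-labeled hairpin for 2–6 h at RT, then rapidly mixed with 100-fold excess unlabeled hairpin trap (2000 points). Nucleotide (3 mM ATPγS or ADP) plus MgCl2 was included with the trap. Excitation was 515 nm with emission ≥570 nm. 4–6 averaged traces were fit double-exponential for amplitudes and k1/k2.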

Setting [6] is: from 5΄ppp10L, nucleotide: ADP (3 mM).
Where [7] appears, read: from 5΄ppp10L, nucleotide: ATPγS (3 mM).
Setting [8] is: from 5΄ppp10L, nucleotide: None.

B1: WT RIG-I: Wild-type human RIG-I (hRIG-I), innate immune receptor and RNA-stimulated ATPase, recombinant or expressed from pUNO-hRIG-I (protein, UniProt O95786 1-925, looked up)
Antiviral innate immune …: MTTEQRRSLQAFQDYIRKTLDPTYILSYMAPWFREEEVQYIQAEKNNKGPMEAATLFLKFLLELQEEGWFRGFLDALDHAGYSGLYEAIESWDFKKIEKLEEYRLLLKRLQPEFKTRIIPTDIISDLSECLINQECEEILQICSTKGMMAGAEKLVECLLRSDKENWPKTLKLALEKERNKFSELWIVEKGIKDVETEDLEDKMETSDIQIFYQEDPECQNLSENSCPPSEVSDTNLYSPFKPRNYQLELALPAMKGKNTIICAPTGCGKTFVSLLICEHHLKKFPQGQKGKVVFFANQIPVYEQQKSVFSKYFERHGYRVTGISGATAENVPVEQIVENNDIIILTPQILVNNLKKGTIPSLSIFTLMIFDECHNTSKQHPYNMIMFNYLDQKLGGSSGPLPQVIGLTASVGVGDAKNTDEALDYICKLCASLDASVIATVKHNLEELEQVVYKPQKFFRKVESRISDKFKYIIAQLMRDTESLAKRICKDLENLSQIQNREFGTQKYEQWIVTVQKACMVFQMPDKDEESRICKALFLYTSHLRKYNDALIISEHARMKDALDYLKDFFSNVRAAGFDEIEQDLTQRFEEKLQELESVSRDPSNENPKLEDLCFILQEEYHLNPETITILFVKTRALVDALKNWIEGNPKLSFLKPGILTGRGKTNQNTGMTLPAQKCILDAFKASGDHNILIATSVADEGIDIAQCNLVILYEYVGNVIKMIQTRGRGRARGSKCFLLTSNAGVIEKEQINMYKEKMMNDSILRLQTWDEAVFREKILHIQTHEKFIRDSQEKPKPVPDKENKKLLCRKCKALACYTADVRVIEECHYTVLGDAFKECFVSRPHPKPKQFSSFEKRAKIFCARQNCSHDWGIHVKYKTFEIPVIKIESFVVEDIATGVQTLYSKWKDFHFEKIPFDPAEMSK
As for B1, the Kd in data set [1] (protein bound to OH10L) is 136 ± 6 µM. Further, in data set [2], the “Maximum IFN-β Production, 5΄OH10L” value is 3.8 ± 0.3 Firefly Luc/Renilla Luc; the “Maximum IFN-β Production, 5΄ppp10L” value worked out at 20.1 ± 1.7 Firefly Luc/Renilla Luc; the “Maximum IFN-β Production, PIC” value was determined as 59.2 ± 15 Firefly Luc/Renilla Luc; the “Maximum IFN-β Production, Mock” value came out at 0.99 ± 0.4 Firefly Luc/Renilla Luc. Moreover, the “K M,RNA” value in the data set on 5΄ppp10L RNA hairpin worked out at 10.0 ± 1.0 nM. Also, in the data set on 5΄ppp10L RNA hairpin (stimulated by 5΄ppp10L), the k cat worked out at 18.2 ± 0.3 ATP/RIG-I•s and the “kcat (RNA-stimulated ATPase activity)” value worked out at 18.2 s⁻¹. Besides, the “increase in the rate of dissociation from 5΄ppp10L” value in the data set with 5΄ppp10L hairpin RNA [3] is given as 5 fold. Further, the Kd in data set [4] is 17 ± 1 nM.

B2: S411A: RIG-I variant with mutation S411A within conserved helicase Motif III; constitutively signaling (protein, UniProt O95786 1-925, looked up, variant S411A)
Antiviral innate immune …: MTTEQRRSLQAFQDYIRKTLDPTYILSYMAPWFREEEVQYIQAEKNNKGPMEAATLFLKFLLELQEEGWFRGFLDALDHAGYSGLYEAIESWDFKKIEKLEEYRLLLKRLQPEFKTRIIPTDIISDLSECLINQECEEILQICSTKGMMAGAEKLVECLLRSDKENWPKTLKLALEKERNKFSELWIVEKGIKDVETEDLEDKMETSDIQIFYQEDPECQNLSENSCPPSEVSDTNLYSPFKPRNYQLELALPAMKGKNTIICAPTGCGKTFVSLLICEHHLKKFPQGQKGKVVFFANQIPVYEQQKSVFSKYFERHGYRVTGISGATAENVPVEQIVENNDIIILTPQILVNNLKKGTIPSLSIFTLMIFDECHNTSKQHPYNMIMFNYLDQKLGGSSGPLPQVIGLTAAVGVGDAKNTDEALDYICKLCASLDASVIATVKHNLEELEQVVYKPQKFFRKVESRISDKFKYIIAQLMRDTESLAKRICKDLENLSQIQNREFGTQKYEQWIVTVQKACMVFQMPDKDEESRICKALFLYTSHLRKYNDALIISEHARMKDALDYLKDFFSNVRAAGFDEIEQDLTQRFEEKLQELESVSRDPSNENPKLEDLCFILQEEYHLNPETITILFVKTRALVDALKNWIEGNPKLSFLKPGILTGRGKTNQNTGMTLPAQKCILDAFKASGDHNILIATSVADEGIDIAQCNLVILYEYVGNVIKMIQTRGRGRARGSKCFLLTSNAGVIEKEQINMYKEKMMNDSILRLQTWDEAVFREKILHIQTHEKFIRDSQEKPKPVPDKENKKLLCRKCKALACYTADVRVIEECHYTVLGDAFKECFVSRPHPKPKQFSSFEKRAKIFCARQNCSHDWGIHVKYKTFEIPVIKIESFVVEDIATGVQTLYSKWKDFHFEKIPFDPAEMSK
On to B2, for which, in data set [1] (protein bound to OH10L), the “greater affinity for MANT-ATP relative to WT” value is given as 2 fold and the Kd was 75 ± 5 µM. Besides, the Kd in data set [1] (protein bound to 5΄ppp10L) was 82 ± 6 µM. For the same molecule, in the data set on 5΄ppp10L hairpin RNA [5] (setting [6]), the “Amplitude of k 1” value worked out at 62%, the “Amplitude of k 2” value stood at 38%, the “k 1 (RNA dissociation rate constant)” value is 70 ± 0.9 × 10^−3 s^−1 and the “k 2 (RNA dissociation rate constant)” value is listed as 6 ± 0.1 × 10^−3 s^−1. In the data set on 5΄ppp10L hairpin RNA [5] (setting [7]), the “Amplitude of k 1” value was 42%, the “Amplitude of k 2” value turned out to be 58%, the “k 1 (RNA dissociation rate constant)” value was 68 ± 0.9 × 10^−3 s^−1 and the “k 2 (RNA dissociation rate constant)” value was 2 ± 0.04 × 10^−3 s^−1. In addition, in the data set with 5΄ppp10L hairpin RNA [5] (setting [8]), the “Amplitude of k 1” value worked out at 52%, the “Amplitude of k 2” value came out at 48%, the “k 1 (RNA dissociation rate constant)” value is on record as 45 ± 0.2 × 10^−3 s^−1 and the “k 2 (RNA dissociation rate constant)” value is 4 ± 0.1 × 10^−3 s^−1. Also, the “effect of nucleotide on the rate of dissociation from 5΄ppp10L” value in the data set on 5΄ppp10L hairpin RNA [5] (saturating nucleotide (ATPγS, ADP)) was “did not significantly change”. In data set [2], the “Maximum IFN-β Production, 5΄OH10L” value was found to be 19.5 ± 3.8 Firefly Luc/Renilla Luc; the “Maximum IFN-β Production, 5΄ppp10L” value is on record as 56.6 ± 10.8 Firefly Luc/Renilla Luc; the “Maximum IFN-β Production, PIC” value came out at 209.8 ± 17 Firefly Luc/Renilla Luc; the “Maximum IFN-β Production, Mock” value is 3.5 ± 0.5 Firefly Luc/Renilla Luc. Also, in the data set on 5΄ppp10L RNA hairpin, the “K M,RNA” value was determined as 5.0 ± 1 nM. Besides, the k cat with 5΄ppp10L RNA hairpin (stimulated by 5΄ppp10L) stood at 5.1 ± 0.4 ATP/RIG-I•s. Also, the Kd in data set [4] turned out to be 23 ± 1.8 nM.

B3: S411L: RIG-I Motif III variant, serine 411 mutated to leucine, annotated in tumor samples (protein, UniProt O95786 1-925, looked up, variant S411L)
Antiviral innate immune …: MTTEQRRSLQAFQDYIRKTLDPTYILSYMAPWFREEEVQYIQAEKNNKGPMEAATLFLKFLLELQEEGWFRGFLDALDHAGYSGLYEAIESWDFKKIEKLEEYRLLLKRLQPEFKTRIIPTDIISDLSECLINQECEEILQICSTKGMMAGAEKLVECLLRSDKENWPKTLKLALEKERNKFSELWIVEKGIKDVETEDLEDKMETSDIQIFYQEDPECQNLSENSCPPSEVSDTNLYSPFKPRNYQLELALPAMKGKNTIICAPTGCGKTFVSLLICEHHLKKFPQGQKGKVVFFANQIPVYEQQKSVFSKYFERHGYRVTGISGATAENVPVEQIVENNDIIILTPQILVNNLKKGTIPSLSIFTLMIFDECHNTSKQHPYNMIMFNYLDQKLGGSSGPLPQVIGLTALVGVGDAKNTDEALDYICKLCASLDASVIATVKHNLEELEQVVYKPQKFFRKVESRISDKFKYIIAQLMRDTESLAKRICKDLENLSQIQNREFGTQKYEQWIVTVQKACMVFQMPDKDEESRICKALFLYTSHLRKYNDALIISEHARMKDALDYLKDFFSNVRAAGFDEIEQDLTQRFEEKLQELESVSRDPSNENPKLEDLCFILQEEYHLNPETITILFVKTRALVDALKNWIEGNPKLSFLKPGILTGRGKTNQNTGMTLPAQKCILDAFKASGDHNILIATSVADEGIDIAQCNLVILYEYVGNVIKMIQTRGRGRARGSKCFLLTSNAGVIEKEQINMYKEKMMNDSILRLQTWDEAVFREKILHIQTHEKFIRDSQEKPKPVPDKENKKLLCRKCKALACYTADVRVIEECHYTVLGDAFKECFVSRPHPKPKQFSSFEKRAKIFCARQNCSHDWGIHVKYKTFEIPVIKIESFVVEDIATGVQTLYSKWKDFHFEKIPFDPAEMSK
As to B3, the Kd in data set [1] (protein bound to 5΄ppp10L) was 110 ± 8 µM. The “stimulation of koff^RNA by ATPγS” value in the data set on 5΄ppp10L hairpin RNA [5] (from 5΄ppp10L) is reported as 7.8 fold. Further, in the data set on 5΄ppp10L hairpin RNA [5] (setting [7]), the “Amplitude of k 1” value came to 81%, the “Amplitude of k 2” value worked out at 19%, the “k 1 (RNA dissociation rate constant)” value is 210 ± 1 × 10^−3 s^−1 and the “k 2 (RNA dissociation rate constant)” value is 10 ± 0.1 × 10^−3 s^−1. In the data set with 5΄ppp10L hairpin RNA [5] (setting [8]), the “Amplitude of k 1” value was determined as 52%, the “Amplitude of k 2” value is on record as 48%, the “k 1 (RNA dissociation rate constant)” value is reported as 27 ± 0.2 × 10^−3 s^−1 and the “k 2 (RNA dissociation rate constant)” value is listed as 2 ± 0.04 × 10^−3 s^−1. Besides, the “loss in IFN-β activation relative to WT” value in data set [2] (HEK 293T cells challenged by 5΄ppp10L) is listed as 3 fold. Further, in data set [2] (HEK 293T cells challenged by poly I:C), the “loss in IFN-β activation relative to WT” value came to 31 fold. Also, in data set [2], the “Maximum IFN-β Production, 5΄ppp10L” value is on record as 7.8 ± 1.5 Firefly Luc/Renilla Luc; the “Maximum IFN-β Production, PIC” value was determined as 1.8 ± 0.4 Firefly Luc/Renilla Luc; the “Maximum IFN-β Production, Mock” value was found to be 0.2 ± 0.01 Firefly Luc/Renilla Luc. Moreover, the “K M,RNA” value with 5΄ppp10L RNA hairpin was “Inactive”. Further, in the data set with 5΄ppp10L RNA hairpin (stimulated by 5΄ppp10L), the k cat result was “Inactive”. Further, the Kd in data set [4] was determined as 41 ± 1.8 nM.

These data come from PMC5388420 (Nucleic Acids Research, 2016).
